# E-selectin induc = E-selectin induction in HUVECs, primary screen, imaging, HUVEC, immunofluorescence imaging, single point; P16581; normalized: neutral wells 0, TNF-alpha wells 100; activation, % at 7.58 µM; 0.37% of 260,000 active; AID 686992, 2013;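 active = mean E-selectin-positive cell signal at least 10% of the positive control, reached in at least 60% of replicates, without over 20% cell loss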
# Target sequence (P16581 whole entry, looked up): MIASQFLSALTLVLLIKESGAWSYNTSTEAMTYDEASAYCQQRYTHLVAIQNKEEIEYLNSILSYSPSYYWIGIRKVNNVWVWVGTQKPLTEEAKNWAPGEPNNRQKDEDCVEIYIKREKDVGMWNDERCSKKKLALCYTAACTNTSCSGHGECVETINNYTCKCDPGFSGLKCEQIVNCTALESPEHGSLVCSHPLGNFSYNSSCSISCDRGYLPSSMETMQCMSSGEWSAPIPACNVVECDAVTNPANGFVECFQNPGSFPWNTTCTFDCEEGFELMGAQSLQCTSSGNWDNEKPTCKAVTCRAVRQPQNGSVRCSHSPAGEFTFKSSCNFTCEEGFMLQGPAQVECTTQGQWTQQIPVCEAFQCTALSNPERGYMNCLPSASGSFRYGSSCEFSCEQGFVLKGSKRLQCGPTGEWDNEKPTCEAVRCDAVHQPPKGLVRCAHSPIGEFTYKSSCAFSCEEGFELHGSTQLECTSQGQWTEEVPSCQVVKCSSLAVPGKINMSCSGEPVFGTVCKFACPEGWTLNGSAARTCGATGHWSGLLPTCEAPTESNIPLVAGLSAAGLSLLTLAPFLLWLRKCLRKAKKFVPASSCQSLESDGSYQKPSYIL
#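 material = human umbilical vein endothelial cells (HUVEC), E-selectin induction | quantity = 3,000 cells/well | medium = EGM-2 growth medium on 0.1% gelatin-coated wells | technique = immunofluorescence imaging | read-out basis = % PE-positive cells | control set = TNF-alpha positive control, DMSO neutral control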
# XiGFP reactiv = activators of inactive X chromosome reactivation, primary screen, imaging, XiGFP fibroblasts, GFP high-content imaging, set 2 | XiGFP mouse fibroblasts, % GFP-positive cells imaging, 3 d; cells co-treated with 5-aza-dC sensitizer; scaled so ellipticine positive control = 100% | activation, % at 7.58 µM | 0.055% of 360,000 active | AID 743238, 2013;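 active = mean normalized replicate activation at least 10% and every replicate at or above 10%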;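 also: 0% = median of on-plate neutral control wells and 100% = ellipticine 6 µM median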
#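 Assay system – SV40-immortalized XiGFP fibroblast cells, line 68-5-11 · Buffer or medium – DMEM supplemented with 5-aza-dC as sensitizing agent · Dosing – one concentration, pinned · Benchmarks – positive control ellipticine, 6 µM final · Times – 3 days compound exposure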
# Active calls of the source: *; . = not tested or not shown. This is one part of a sample in which hits are shown more often than they occur.
SMILES,E-selectin induc,XiGFP reactiv
CCOC(=O)C1(Cc2cccc(OC)c2)CCCN(Cc2c(C)nn(C(C)C)c2C)C1 (centres undefined),-0.2,-0.3
C[C@H](CO)N1C[C@H](C)[C@H](CN(C)C(=O)Nc2cccc3ccccc23)Oc2c(NC(=O)c3ccncc3)cccc2C1=O,-6.9,0.0
O=C(CN1CCOCC1)Nc1ccc(Cl)cc1,.,0.2
CCCNC(=O)N[C@H]1CC[C@H](CC(=O)NC2CCC2)O[C@@H]1CO,-0.1,0.1
C[C@H](CO)N1C[C@H](C)[C@@H](CN(C)CC2CCCCC2)OCc2cn(nn2)CCCC1=O,0.1,1.1
C[C@@H]1CN([C@H](C)CO)C(=O)c2cccc(NS(=O)(=O)c3ccc(F)cc3)c2O[C@H]1CN(C)S(=O)(=O)c1cccs1,-3.0,-1.2
CCNC(=O)C[C@@H]1CC[C@@H]2[C@@H](COc3ccc(NC(=O)Nc4ccc(F)cc4)cc3C(=O)N2C)O1,0.0,0.2
CCn1nc(CC(=O)O)c2ccccc2c1=O,185.1*,0.0
C[C@H]1CN([C@@H](C)CO)S(=O)(=O)c2ccc(C#CC3CC3)cc2O[C@@H]1CN(C)Cc1ccncc1,-0.1,-0.6
Cc1noc(C)c1NC(=O)Nc1ccc2c(c1)CC(=O)N([C@H](C)CO)C[C@@H](C)[C@H](CN(C)Cc1ccc(-c3ccccc3)cc1)O2,-0.5,-0.3
C[C@@H]1CN([C@@H](C)CO)C(=O)c2cccc(NC(=O)c3ccncc3)c2O[C@H]1CN(C)C(=O)Nc1cccc2ccccc12,26.5*,0.0
COc1cccc(Oc2nc(N)ncc2[N+](=O)[O-])c1,28.8*,0.3
O=C(O)CCC(=O)NCC(=O)c1ccc(F)cc1,70.2*,0.1
CN(C)C(=O)[C@H]1[C@H](CO)[C@H]2Cn3c(cccc3=O)[C@H]2N1C(=O)C1CCCC1,-0.2,0.0
CCC(=O)N1C[C@H](C)[C@H](OC)CN(C)C(=O)c2cc(NC(=O)c3ccccc3)ccc2OC[C@@H]1C,0.1,0.7
Cc1[nH]c(C)c(S(=O)(=O)N2CCN(c3ccccc3)CC2)c1C(=O)N1CCCC1,.,0.0
C[C@H]1CN([C@@H](C)CO)C(=O)c2cc(NS(=O)(=O)c3cccs3)ccc2O[C@@H]1CN(C)C(=O)Nc1ccc2c(c1)OCO2,1.4,-0.9
c1ccc(Nc2nnc(-c3cccnc3)s2)cc1,47.8*,0.2
CC(NC(=O)/C(C#N)=C/c1ccco1)c1ccccc1 (centres undefined),-0.1,-0.1
COCC(=O)Nc1ccc2c(c1)C(=O)N(C)[C@@H]1CC[C@H](CC(=O)OC)O[C@@H]1CO2,-0.2,0.1
C[C@@H]1CN([C@@H](C)CO)C(=O)Cc2cc(NC(=O)Nc3ccc4c(c3)OCO4)ccc2O[C@H]1CN(C)Cc1ccncc1,.,0.0
C[C@H](CO)N1C[C@H](C)[C@H](CN(C)S(=O)(=O)c2ccc(Cl)cc2)Oc2c(NC(=O)C3CCCCC3)cccc2C1=O,36.3*,-0.1
O=C(CN(C(=O)CNC(=O)c1cccs1)c1ccccc1F)NC1CCCCC1,4.6,0.4
OC(Cc1ccccc1Br)c1ncc(-c2ccc(Cl)cc2)[nH]1 (centres undefined),159.4*,0.1
C[C@H]1CN([C@@H](C)CO)C(=O)c2cccc(NC(=O)c3ccncc3)c2O[C@@H]1CN(C)S(=O)(=O)c1ccccc1,3.2,-1.0
SMILES,E-selectin induc,XiGFP reactiv
C[C@@H]1CCCCO[C@@H](CN(C)C(=O)NC2CCCCC2)[C@H](C)CN([C@@H](C)CO)C(=O)c2cc(NC(=O)Nc3ccc4c(c3)OCO4)ccc2O1,.,0.1
CCN(CC)c1ccc(/C=C/c2cc(-c3ccccc3)c3ccccc3n2)cc1,.,95.2*
Cc1ccc(/C=N/NC(=O)c2n[nH]c3c2CCCC3)cc1,0.1,0.2
C[C@H]1CCCCO[C@H](CN(C)C)[C@@H](C)CN([C@@H](C)CO)C(=O)c2cc(NS(=O)(=O)c3ccccc3)ccc2O1,-0.1,0.0
COc1ccc(S(=O)(=O)N(C)C[C@@H]2Oc3ccc(NC(=O)Nc4ccc5c(c4)OCO5)cc3CC(=O)N([C@H](C)CO)C[C@H]2C)cc1,13.8,-0.1
Cc1cc2cc(CNC(=O)CCC(=O)O)ccc2n1C,.,0.0
O=C(NCC[C@H]1CC[C@H](NS(=O)(=O)c2ccc(F)cc2)[C@H](CO)O1)Nc1ccc(Cl)cc1,0.0,0.0
Cc1cccn2c(=O)c(/C=N/O)c(NCc3ccccc3)nc12,.,0.0
Cc1ccc(NC(=O)CN2CCOCC2)cc1Cl,45.8*,3.9
C[C@@H]1CN([C@H](C)CO)C(=O)c2cccc(NC(=O)C3CC3)c2O[C@@H]1CN(C)Cc1ccccc1,72.0*,0.4
COc1ccc(OCCN2CCN(S(=O)(=O)c3ccccc3C(F)(F)F)CC2)cc1,139.2*,0.4
CC(C)NC(=O)N[C@H]1CC[C@H](CCN)O[C@@H]1CO,0.6,-0.2
CC(C)(C)NC(=S)N/N=C\c1ccc(-c2ccc([N+](=O)[O-])cc2)o1,.,66.4*
Cc1nsc2c1ccc1ccccc12,.,-0.1
C[C@@H]1CN([C@@H](C)CO)C(=O)c2cc(NC(=O)Nc3cccc4ccccc34)ccc2O[C@@H]1CN(C)Cc1ccc(C(=O)O)cc1,-6.1,-0.8
C[C@H]1CN([C@@H](C)CO)C(=O)c2cc(NC(=O)C3CC3)ccc2O[C@H]1CN(C)C(=O)Nc1ccc2c(c1)OCO2,0.5,0.1
Cn1c(=O)c([N+](=O)[O-])c(NCCCn2ccnc2)c2ccccc21,73.7*,0.1
O=C(Cc1ccccc1)N[C@@H]1CC[C@H](CC(=O)N2CCOCC2)O[C@@H]1CO,0.0,-0.3
COc1ccc(CNC(=O)c2cc3c(c(-c4cccc(-c5cccc(C#N)c5)c4)n2)[C@H](CCO)N([S@@](=O)C(C)(C)C)C3)cc1,54.5*,0.0
COc1cc(C(=O)NCc2ccccc2)ccc1OC(F)F,-0.7,-0.1
COc1cccc(CNC(=O)CN2C(=O)COc3ccc(S(=O)(=O)N4CCCC4)cc32)c1,.,0.0
CC(C)NC(=O)N[C@H]1CC[C@H](CCN)O[C@H]1CO,-0.2,-0.4
C[C@@H]1CN([C@H](C)CO)C(=O)c2cc(N(C)C)ccc2O[C@@H](C)CCCCO[C@H]1CN(C)S(=O)(=O)c1cn(C)cn1,0.0,0.2
O=C(C[C@@H]1CC[C@H]2[C@@H](COC[C@@H](O)CN2C(=O)c2ccccc2)O1)N1CCc2ccccc2C1,-0.1,-0.1
CCOC(=O)Cn1c(=NC(=O)C2COc3ccccc3O2)sc2cc(S(N)(=O)=O)ccc21 (centres undefined),2.2,-0.1
C[C@H]1CN([C@@H](C)CO)C(=O)c2cccc(NC(=O)c3nc4ccccc4s3)c2O[C@@H]1CN(C)Cc1ccc(C(F)(F)F)cc1,48.3*,0.1
CC(=O)N1[C@H](C(=O)NCCCN(C)C)[C@@H](CO)[C@@H]2Cn3c(ccc(-c4cccc(F)c4)c3=O)[C@@H]21,-1.4,-0.1
COC(=O)NNC(=O)C12CC3CC(CC(C3)C1)C2,0.1,0.4
CCOC(=O)C1=C(O)/C(=C/c2cc(OC)c(O)c(OC)c2)SC1=Nc1ccc(OC)cc1,.,14.6*
Cc1ccc2nc(NC(=O)CSc3ncnc4c3oc3ccccc34)sc2c1,82.3*,0.1
